Assay outcomes from PubChem BioAssay.
Rin1 Abl inh: inhibitors of Rin1-Abl protein binding, primary screen, biochemical, TR-FRET; AID 588664, 2011; inhibition, % at 7.35 µM; actives 0.4% (n = 360,000); Tyrosine-protein kinase ABL1 (Homo sapiens) + Ras and Rab interactor 1 (Homo sapiens), …; in the data active means inhibition above about 5%, passing the limit was not always enough
Target sequence (P00519 whole entry, looked up): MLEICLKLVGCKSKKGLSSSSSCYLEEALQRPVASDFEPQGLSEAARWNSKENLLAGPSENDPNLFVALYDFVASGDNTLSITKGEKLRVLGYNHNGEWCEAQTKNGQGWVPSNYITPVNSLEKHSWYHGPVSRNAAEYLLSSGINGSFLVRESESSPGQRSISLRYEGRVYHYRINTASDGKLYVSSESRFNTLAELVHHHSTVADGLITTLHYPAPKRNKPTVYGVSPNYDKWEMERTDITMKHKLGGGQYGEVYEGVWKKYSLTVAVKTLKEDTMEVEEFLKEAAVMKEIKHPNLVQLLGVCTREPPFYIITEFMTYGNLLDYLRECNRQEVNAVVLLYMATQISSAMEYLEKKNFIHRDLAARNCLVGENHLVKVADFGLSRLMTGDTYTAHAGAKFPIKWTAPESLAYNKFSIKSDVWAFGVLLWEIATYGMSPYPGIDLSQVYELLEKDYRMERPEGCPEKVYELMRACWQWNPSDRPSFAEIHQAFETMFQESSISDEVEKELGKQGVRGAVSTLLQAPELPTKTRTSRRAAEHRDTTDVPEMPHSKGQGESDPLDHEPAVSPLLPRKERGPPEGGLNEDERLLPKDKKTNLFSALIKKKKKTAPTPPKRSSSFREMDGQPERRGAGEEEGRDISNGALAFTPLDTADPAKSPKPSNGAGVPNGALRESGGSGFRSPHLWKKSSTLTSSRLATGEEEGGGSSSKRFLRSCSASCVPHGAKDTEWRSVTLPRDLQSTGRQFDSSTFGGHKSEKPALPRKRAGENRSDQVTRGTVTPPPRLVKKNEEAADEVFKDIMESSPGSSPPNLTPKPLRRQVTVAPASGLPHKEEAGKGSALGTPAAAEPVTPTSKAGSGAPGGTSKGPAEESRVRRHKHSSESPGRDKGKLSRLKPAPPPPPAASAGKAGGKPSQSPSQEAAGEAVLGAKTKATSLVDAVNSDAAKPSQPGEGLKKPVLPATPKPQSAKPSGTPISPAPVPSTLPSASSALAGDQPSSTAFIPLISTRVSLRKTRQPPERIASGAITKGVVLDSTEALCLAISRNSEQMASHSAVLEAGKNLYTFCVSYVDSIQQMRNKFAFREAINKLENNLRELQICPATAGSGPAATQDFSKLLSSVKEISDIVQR
Target sequence (Q13671 whole entry, looked up): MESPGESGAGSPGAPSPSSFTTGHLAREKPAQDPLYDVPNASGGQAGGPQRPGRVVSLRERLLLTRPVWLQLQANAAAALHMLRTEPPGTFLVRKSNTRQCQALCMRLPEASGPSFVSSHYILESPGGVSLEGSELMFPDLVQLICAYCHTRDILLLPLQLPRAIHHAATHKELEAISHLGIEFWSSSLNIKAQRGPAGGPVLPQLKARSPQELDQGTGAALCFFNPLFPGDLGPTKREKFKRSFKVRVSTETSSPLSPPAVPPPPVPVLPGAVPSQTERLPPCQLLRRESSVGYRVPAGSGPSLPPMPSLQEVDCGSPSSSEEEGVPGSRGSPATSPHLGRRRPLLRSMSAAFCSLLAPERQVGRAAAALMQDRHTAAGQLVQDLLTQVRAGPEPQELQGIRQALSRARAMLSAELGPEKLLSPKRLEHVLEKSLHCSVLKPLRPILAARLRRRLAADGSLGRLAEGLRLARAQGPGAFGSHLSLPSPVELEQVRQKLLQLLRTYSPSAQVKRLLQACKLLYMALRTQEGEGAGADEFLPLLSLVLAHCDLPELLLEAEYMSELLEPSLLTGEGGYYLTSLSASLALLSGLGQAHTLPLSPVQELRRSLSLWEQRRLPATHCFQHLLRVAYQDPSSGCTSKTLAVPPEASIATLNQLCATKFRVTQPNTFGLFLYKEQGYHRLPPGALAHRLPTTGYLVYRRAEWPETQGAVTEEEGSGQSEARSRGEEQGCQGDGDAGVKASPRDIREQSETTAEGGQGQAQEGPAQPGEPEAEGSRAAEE
HNF4A DNA FP: change in binding of human HNF4A to DNA, primary screen, biochemical, fluorescence polarization, FITC-DNA; Hepatocyte nuclear factor 4-alpha (Homo sapiens), P41235; 1 h; activity change, % at 10 µM; actives 0.3% (n = 360,000); in the data active means activity change above about 30%, passing the limit was not always enough
Rpn11 inh: Rpn11 (PSMD14) deubiquitinase inhibitors, primary screen, biochemical, fluorescence polarization, uHTS; inhibition, % at 20 µM; 26S proteasome non-ATPase regulatory subunit 14 (Homo sapiens), O00487; AID 588493, 2011; human 26S proteasome, Ub4-pepOG fluorescence polarization; 20S core pre-blocked with epoxomicin; actives 0.59% (n = 360,000);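 active means inhibition at 20 µM, scaled to each plate's controls, above about 33%, limit read from the data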
CSN deneddyl inh: inhibitors of CSN-mediated cullin deneddylation, primary screen, biochemical, fluorescence polarization, uHTS. Purified CSN, SCF-Nedd8-OG deneddylation. inhibition, % at 12.5 µM. actives 0.38% (n = 360,000);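 active means pattern-corrected inhibition above about 35%, with an unprinted fluorescence ratio check between 0.5 and 1.5, limit read from the data, passing the limit was not always enough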
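assay system = purified human Csn5 enzyme expressed in HEK293T cells | amount = 0.24 nM enzyme | buffer or medium = Tris/NaCl/DTT buffer, pH 7.5 | reagent = 10 nM SCFSkp2-Nedd8OG | compound = one concentration, 12.5 µM, 0.25% DMSO | times = 90 min reaction at room temperature | signal = FP | read-out basis = % inhibition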
Neddylation inh: inhibitors of cullin neddylation, primary screen, biochemical, TR-FRET, uHTS, NAE and Ubc12 | NEDD8-conjugating enzyme Ubc12 (Homo sapiens) + NEDD8-activating enzyme E1 regulatory … | actives 0.58% (n = 360,000) | inhibition, % at 25 µM | AID 651699, 2012; in the data active means inhibition above about 36%
TPT1 inhibitor: Candida albicans TPT1 enzyme inhibitors, primary screen, biochemical, fluorescence polarization. tRNA 2'-phosphotransferase TPT1 (Candida albicans SC5314). recombinant caTPT1, FP RNA substrate dephosphorylation. inhibition, % at 5 µM. actives 0.81% (n = 300,000). AID 1962, 2009;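 active means inhibition above the mean of all tested compounds plus 3 SD, set per screening campaign, cut at about 24% in these data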
CSN deneddyl val: Csn5 deneddylation inhibitors, confirmation, biochemical, fluorescence polarization, single concentration, SCF-Nedd8OG substrate | shares compounds with CSN deneddyl inh | actives 62% (n = 540) | AID 720654, 2013 | Csn5 deneddylation of SCF-Nedd8OG, 90 min | inhibition, % at 16.6 µM; in the data active means inhibition above about 50%
MMP-2 counter: MMP-2 protease inhibition counter-screen, confirmation, counter-screen for CSN deneddylation inhibitor project, biochemical, fluorescence, single concentration; actives 33% (n = 540); recombinant MMP-2, FRET substrate fluorescence, 60 min; AID 720655, 2013; inhibition, % at 16.6 µM; shares compounds with CSN deneddyl inh;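 active means corrected plate-normalized z-score of 5 or more, or -5 or less, or inhibition of 15% or more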
Thrombin cntr: blocks bovine thrombin in a CSN deneddylation counter-screen; shares compounds with CSN deneddyl inh; bovine thrombin cleavage of Ub4-pepOG, fluorescence polarization; inhibition, % at 16.6 µM; actives 49% (n = 540);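 active means inhibition at or above a set limit, with a fluorescence interference ratio between 0.5 and a set maximum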
Of the large screens only hits and unclear results are named; the others gave an inactive call (follow-up assays come after a bar, where shown). An excerpt weighted towards active compounds, which were near 2.4% of everything screened.

COC1C(CO)OC(n2c3c(Cl)cccc3c3c4c(c5c6cccc(Cl)c6[nH]c5c32)C(=O)NC4=O)C(O)C1O (stereo not drawn)	CSN deneddyl inh 80 (not shown: Rpn11 inh, TPT1 inhibitor) | CSN deneddyl val 197 | MMP-2 counter inactive | Thrombin cntr inactive
COc1ccc(CCN(C)C(=O)c2cc(-c3ccccc3)nc3ccccc23)cc1OC	none (no result: TPT1 inhibitor)
Cc1c(N2C(=O)/C(=C/c3ccc(N(C)C)cc3)N(C)C2=S)c(=O)n(-c2ccccc2)n1C	HNF4A DNA FP 55, CSN deneddyl inh 61 (not shown: Rpn11 inh, TPT1 inhibitor) | CSN deneddyl val inactive | MMP-2 counter inactive | Thrombin cntr 74
Cc1ccc(-c2ccc(CN3C(C)C(=O)N(Cc4cn(Cc5ccco5)nn4)CCS3(=O)=O)cc2)cc1 (stereo not drawn)	none (no result: TPT1 inhibitor)
CCOc1ncccc1C(=O)OCC(=O)NC1CCCCCC1	none (no result: TPT1 inhibitor)
C[C@H](CO)N1C[C@H](C)[C@@H](CN(C)Cc2ccc(C(=O)O)cc2)Oc2c(NC(=O)c3ccncc3)cccc2C1=O	none (no result: TPT1 inhibitor)
CCc1ccc(N=C2NC(=O)/C(=C/c3cc(Br)c(OCC(=O)O)c(OC)c3)S2)cc1	CSN deneddyl inh 47 | CSN deneddyl val 77 | MMP-2 counter inactive | Thrombin cntr inactive
COc1cccc(/C=N/Nc2nnc(C)n2N)c1O	CSN deneddyl inh 54 | CSN deneddyl val 107 | MMP-2 counter inactive | Thrombin cntr inactive
Cc1ccc2nc(N3C(=O)C(O)=C(C(=O)c4ccco4)C3c3ccc(C)o3)sc2c1 (stereo not drawn)	none
CSc1nc(SCC(=O)O)c2sc3nc(-c4ccccc4)c4c(c3c2n1)CCC4	CSN deneddyl inh 64 (no result: TPT1 inhibitor) | CSN deneddyl val inactive | MMP-2 counter 30 | Thrombin cntr inactive
COC(=O)c1cc(C)nc2c1C(=O)C(=O)C=C2N1CCOCC1	CSN deneddyl inh 45 | CSN deneddyl val inactive | MMP-2 counter inactive | Thrombin cntr inactive
Cc1ccc(C2=NN(S(=O)(=O)c3ccccc3)C(c3ccccc3O)C2)cc1 (stereo not drawn)	HNF4A DNA FP 80, CSN deneddyl inh 61 (not shown: Rpn11 inh, TPT1 inhibitor) | CSN deneddyl val 57 | MMP-2 counter inactive | Thrombin cntr 56
OC(c1ccc(F)c(F)c1)c1ncc(-c2cccc(C(F)(F)F)c2)[nH]1 (stereo not drawn)	none (no result: TPT1 inhibitor)
O=C(NC1CCCC1)C(c1ccccn1)N(C(=O)c1csnn1)c1ccccc1Cl (stereo not drawn)	none
CCCCCN(C(=O)CCC(=O)OCc1cccc(C(F)(F)F)c1)c1c(N)n(CCCC)c(=O)[nH]c1=O	none
CCC(=O)Oc1ccc(NC(=O)CSCc2ccccc2)cc1	none
COC(=O)c1ccc2c(c1)C(C)(C)C(/C=C/c1ccc(O)cc1)=[N+]2C	HNF4A DNA FP 41, CSN deneddyl inh 48 (not shown: Rpn11 inh, Neddylation inh) | CSN deneddyl val 62 | MMP-2 counter inactive | Thrombin cntr 35
Cc1cccc(C)c1NC(=O)Cn1cnc2c(=O)n(C)c(=O)n(C)c21	none
O=C1/C(=C\c2cc(Br)cc(Br)c2O)SC(=S)N1Cc1ccccc1	CSN deneddyl inh 46 | CSN deneddyl val 97 | MMP-2 counter inactive | Thrombin cntr inactive
CC(C)(C)c1ccc(Cn2c(=N)n(CC(O)c3ccco3)c3ccccc32)cc1 (stereo not drawn)	CSN deneddyl inh 68 (not shown: Rpn11 inh) | CSN deneddyl val 92 | MMP-2 counter inactive | Thrombin cntr inactive
CCCCCCCCCCCCCCCC[n+]1cccc2ccccc21	Rpn11 inh 78, CSN deneddyl inh 36 | CSN deneddyl val 65 | MMP-2 counter 17 | Thrombin cntr inactive
CCN(CC)c1ccc(/C=C2\SC(N)=NC2=O)cc1	CSN deneddyl inh 68 (not shown: Rpn11 inh, TPT1 inhibitor) | CSN deneddyl val 131 | MMP-2 counter -33 | Thrombin cntr 78
COc1ccc2oc(C(=O)OCC(=O)N3CCCC(C)C3)c(C)c2c1 (stereo not drawn)	none (not shown: Neddylation inh)
Cc1cccc(N2CCN(C(=S)Nc3ccc4nc(N5CCN(C)CC5)cc(C)c4c3)CC2)c1C	HNF4A DNA FP 59, CSN deneddyl inh 36 (no result: TPT1 inhibitor) | CSN deneddyl val 97 | MMP-2 counter inactive | Thrombin cntr inactive
Cc1cccc(C)c1NC(=O)CS(=O)CC(=O)Nc1ccc(N2CCOCC2)cc1 (stereo not drawn)	none
O=C(CCCc1c[nH]c2ccccc12)Nc1ccc(S(=O)(=O)Nc2ncccn2)cc1	none
O=C(COC(=O)c1c(F)cccc1Cl)NCC1CCCCC1	none (no result: TPT1 inhibitor)
CCCCn1c(NC(=O)c2ccc(Br)o2)c(S(=O)(=O)c2ccccc2)c2nc3ccccc3nc21	CSN deneddyl inh 48 | CSN deneddyl val 101 | MMP-2 counter inactive | Thrombin cntr inactive
Cc1ccc([N+](=O)[O-])c(C(=O)N/N=C/c2cccnc2)c1	none
NNC(=O)CSc1cccc2cccnc12	none
CC1C=CC=CC=CC=CC=CC=CC=CC(OC2OC(C)C(O)C(N)C2O)CC2OC(O)(CC(O)CC(O)C(O)CCC(O)CC(O)CC(=O)OC(C)C(C)C1O)CC(O)C2C(=O)O (stereo not drawn)	Rpn11 inh 44, CSN deneddyl inh 39 (no result: TPT1 inhibitor) | CSN deneddyl val 78 | MMP-2 counter inactive | Thrombin cntr 15
CCCCn1c(N)c(N(CC(C)C)C(=O)c2ccc3c(c2)NC(=O)C(C)S3)c(=O)[nH]c1=O (stereo not drawn)	none
O=C(C1=C(O)C(=O)N(c2nc3ccc(Cl)cc3s2)C1c1ccco1)c1ccco1 (stereo not drawn)	CSN deneddyl inh 44 (not shown: Rpn11 inh, TPT1 inhibitor) | CSN deneddyl val 53 | MMP-2 counter inactive | Thrombin cntr 15
CN(Cc1ccccc1)C(=O)CCCn1c(=O)c2cccn2c2cccnc21	none
CCCCn1c(N)c(N(CC(C)C)C(=O)CSc2n[nH]c(-c3ccc(C)cc3)n2)c(=O)[nH]c1=O	none
O=C(O)CN1C(=O)/C(=C\c2cc(Br)ccc2OCc2ccccc2Cl)SC1=S	CSN deneddyl inh 38 | CSN deneddyl val inactive | MMP-2 counter inactive | Thrombin cntr inactive
CCOC(=O)C1=C(C)N=c2sc(=Cc3cc(Cl)c(OCC(=O)O)c(Cl)c3)c(=O)n2C1c1cccc(OC)c1 (stereo not drawn)	HNF4A DNA FP 97, CSN deneddyl inh 64 (not shown: Rpn11 inh, TPT1 inhibitor) | CSN deneddyl val inactive | MMP-2 counter inactive | Thrombin cntr 49
